Measurements taken from ChEMBL document CHEMBL1125911, “Synthesis and biological activity of new HMG-CoA reductase inhibitors. 3. Lactones of 6-phenoxy-3,5-dihydroxyhexanoic acids” (J Med Chem, 1991).
One block for each compound: values may come before it.

What was measured:
[1] = species on record: Rattus norvegicus; test: In vitro inhibition of microsomal lipid peroxidation; type: functional
How it was run: (§1)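 Rat liver microsomes in 50 mM Tris-HCl pH 7.4 with 100 mM KCl and 6.0 mM MgCl2, final protein 0.4 mg/mL. Peroxidation was started with ADP (2 mM)/FeCl3 (10 μM) plus an NADPH-regenerating system. Incubation 30 min at 37 °C with shaking. Thiobarbituric acid reactive substances were read at 535 nm.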

[2] = system: Canis familiaris; test: Tested in vivo for hypocholesterolemic activity by measuring its ability to decrease serum LDL-cholesterol, after oral administration of 5 mg/kg per day for 14 days in male Beagle dogs.; type: functional, Canis lupus familiaris
How it was run: (§2)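 Male beagle dogs (n = 4) given neat compound in gelatine capsules daily at 3:00 p.m.; controls received empty capsules. After an overnight fast, venous blood was drawn at 8:00 a.m. Serum lipoproteins were separated by ultracentrifugation (densities 1.006/1.063/1.21). LDL-cholesterol reported as % change versus control.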

[3] = species on record: Sus scrofa; test: Compound was tested for inhibition of Cu2+ catalyzed LDL oxidation and the potency relative to terbufucine was determined; type: functional
How it was run: (§3)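 Porcine plasma LDL isolated by sequential ultracentrifugation (density 1.019-1.063 g/mL), dialysed against PBS pH 7.4, then diluted to 0.1 mg/mL protein. Preincubated 1 h at 37 °C under N2 with compound in ethanol. Oxidised with 5 μM Cu2+ for 2 h at 37 °C in air. Fluorescence read at ex 365/em 430 nm.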

[4] = system: Canis familiaris; test: Tested in vivo for hypocholesterolemic activity by measuring its ability to decrease serum LDL-cholesterol, after oral administration of 30 mg/kg per day for 14 days in male Beagle dogs.; type: functional, Canis lupus familiaris; how it was run: as §2
[5] = species on record: Sus scrofa; test: In vitro inhibition of Cu2+ catalyzed LDL oxidation at 10e-5 M conc.; type: functional; how it was run: as §3
[6] = system: Canis familiaris; test: Tested in vivo for hypocholesterolemic activity by measuring its ability to decrease serum LDL-cholesterol, after oral administration of 10 mg/kg per day for 14 days in male Beagle dogs.; type: functional, Canis lupus familiaris; how it was run: as §2
[7] = target: T1, 3-hydroxy-3-methylglutaryl-coenzyme A reductase (Rattus norvegicus) (UniProt P51639); test: (§4) Inhibition of HMG-CoA reductase compared to mevinolin.
T1 sequence (whole entry): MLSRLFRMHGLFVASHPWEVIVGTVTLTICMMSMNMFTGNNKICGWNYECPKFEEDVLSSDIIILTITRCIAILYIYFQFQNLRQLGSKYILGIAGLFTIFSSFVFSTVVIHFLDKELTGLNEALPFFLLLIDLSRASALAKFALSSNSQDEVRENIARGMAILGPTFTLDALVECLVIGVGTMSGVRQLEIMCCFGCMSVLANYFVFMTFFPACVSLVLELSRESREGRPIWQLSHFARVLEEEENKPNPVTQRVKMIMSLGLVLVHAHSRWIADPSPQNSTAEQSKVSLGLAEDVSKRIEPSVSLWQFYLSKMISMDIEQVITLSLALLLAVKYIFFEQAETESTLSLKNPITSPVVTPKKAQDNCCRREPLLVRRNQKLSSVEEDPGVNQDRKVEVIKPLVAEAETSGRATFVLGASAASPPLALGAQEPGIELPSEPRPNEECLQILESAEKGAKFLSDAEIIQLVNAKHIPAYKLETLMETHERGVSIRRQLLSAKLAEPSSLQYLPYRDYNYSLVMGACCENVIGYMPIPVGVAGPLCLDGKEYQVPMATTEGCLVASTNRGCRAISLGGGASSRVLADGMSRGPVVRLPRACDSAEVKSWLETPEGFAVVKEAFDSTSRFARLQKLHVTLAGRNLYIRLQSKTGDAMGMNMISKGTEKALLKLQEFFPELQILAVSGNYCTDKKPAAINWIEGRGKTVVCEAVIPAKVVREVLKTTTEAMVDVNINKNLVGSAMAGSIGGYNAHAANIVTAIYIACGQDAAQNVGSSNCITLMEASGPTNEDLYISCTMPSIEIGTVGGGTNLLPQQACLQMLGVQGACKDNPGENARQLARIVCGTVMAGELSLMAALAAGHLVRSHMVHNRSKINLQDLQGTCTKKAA
How it was run: (§5)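 Solubilized, partially purified rat liver HMG-CoA reductase. IC50 from four or five inhibitor concentrations. Relative potency compared IC50 with mevinolin (set to 100), corrected for molecular weight.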

[8] = target: T2, 3-hydroxy-3-methylglutaryl-coenzyme A reductase (Homo sapiens, UniProt P04035); test: Inhibition of the incorporation of sodium [14C]acetate into cholesterol in HEP G2 cells.; type: functional, cell-based, HepG2
T2 sequence (P04035 whole entry): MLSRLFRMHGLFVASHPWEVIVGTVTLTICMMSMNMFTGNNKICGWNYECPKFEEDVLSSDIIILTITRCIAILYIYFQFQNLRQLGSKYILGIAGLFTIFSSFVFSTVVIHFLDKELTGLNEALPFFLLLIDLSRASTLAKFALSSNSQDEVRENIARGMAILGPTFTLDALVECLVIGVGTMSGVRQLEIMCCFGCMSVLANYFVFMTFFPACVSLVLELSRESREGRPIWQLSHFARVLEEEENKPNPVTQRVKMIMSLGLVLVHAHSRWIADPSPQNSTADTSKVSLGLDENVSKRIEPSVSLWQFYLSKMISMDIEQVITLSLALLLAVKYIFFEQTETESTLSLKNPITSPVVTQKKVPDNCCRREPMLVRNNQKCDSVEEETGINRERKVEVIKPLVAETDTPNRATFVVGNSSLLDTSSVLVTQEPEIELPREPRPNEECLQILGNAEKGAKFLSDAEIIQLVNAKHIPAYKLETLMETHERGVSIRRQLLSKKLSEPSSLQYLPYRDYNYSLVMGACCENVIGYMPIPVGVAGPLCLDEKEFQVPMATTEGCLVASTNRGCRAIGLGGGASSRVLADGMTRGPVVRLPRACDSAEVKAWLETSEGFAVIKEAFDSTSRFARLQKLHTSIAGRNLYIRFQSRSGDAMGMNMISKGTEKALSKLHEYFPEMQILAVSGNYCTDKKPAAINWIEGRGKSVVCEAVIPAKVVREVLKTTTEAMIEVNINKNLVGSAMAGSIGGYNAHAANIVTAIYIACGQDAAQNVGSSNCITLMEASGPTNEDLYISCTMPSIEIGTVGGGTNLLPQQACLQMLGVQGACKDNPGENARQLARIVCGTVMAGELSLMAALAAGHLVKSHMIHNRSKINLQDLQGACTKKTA

[9] = system: Canis familiaris; test: Tested in vivo for hypocholesterolemic activity by measuring its ability to decrease serum LDL-cholesterol, after oral administration of 25 mg/kg per day for 14 days in male Beagle dogs.; type: functional, Canis lupus familiaris; how it was run: as §2
[10] = system: Oryctolagus cuniculus; test: Tested in vivo for hypocholesterolemic activity by measuring its ability to decrease serum total cholesterol, after oral administration of 10 mg/kg body wt. per day in normolipidemic NZW rabbits; type: functional
How it was run: (§6)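 NZW rabbits (n = 5 or 6) dosed orally daily for 10 days. Serum total cholesterol reported as % change versus control. For 20 mg/kg, that dose was given on days 11-20 after 10 mg/kg, with the value read on day 20. Error given as SEM.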

[11] = target: T3, 3-hydroxy-3-methylglutaryl-coenzyme A reductase (Rattus norvegicus, UniProt P51639); test: In vitro inhibition of HMG-CoA reductase in solubilized rat liver.
T3 sequence (P51639 whole entry): T1 sequence (whole entry)

[12] = system: Oryctolagus cuniculus; test: Tested in vivo for hypocholesterolemic activity by measuring its ability to decrease serum total cholesterol, after oral administration of 75 mg/kg body wt. per day in normolipidemic NZW rabbits; Very potent; type: functional, organism-based; parameters: dose 75 mg/kg, route oral
[13] = target: T4, 3-hydroxy-3-methylglutaryl-coenzyme A reductase (Homo sapiens) (UniProt P04035); test: as §4; type: functional; how it was run: as §5
T4 sequence (whole entry): T2 sequence (P04035 whole entry)

[14] = system: Oryctolagus cuniculus; test: Tested in vivo for hypocholesterolemic activity by measuring its ability to decrease serum total cholesterol, after oral administration of 20 mg/kg body wt. per day in normolipidemic NZW rabbits; type: functional; how it was run: as §6
[15] = system: Oryctolagus cuniculus; test: Tested in vivo for hypocholesterolemic activity by measuring its ability to decrease serum total cholesterol, after oral administration of 75 mg/kg body wt. per day in normolipidemic NZW rabbits; Not significantly active; type: functional, organism-based; parameters: dose 75 mg/kg, route oral
[16] = system: Rattus norvegicus; test: Compound was tested for effect on serum VLDL after oral administration of 100 mg/kg in male rats; type: functional
How it was run: (§7)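 Male HOE:WISKf (SPF 71) rats, initial body weight over 180 g, n = 10 per group, dosed once daily in the morning by gavage in polyethylene glycol 400 for 7 days; controls received vehicle. Fasted after last dose, bled retroorbitally 24 h later under mild ether. Liver and body weight recorded. Pooled group serum was ultracentrifuged into VLDL (<1.006), LDL (1.006-1.04) and HDL (1.04-1.21). Values are % change versus control.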

[17] = system: Rattus norvegicus; test: Compound was tested for effect on body weight after oral administration of 100 mg/kg in male rats.; type: functional; how it was run: as §7
[18] = system: Rattus norvegicus; test: Compound was tested for effect on serum HDL after oral administration of 100 mg/kg in male rats; type: functional; how it was run: as §7
[19] = system: Rattus norvegicus; test: Compound was tested for effect on serum LDL after oral administration of 100 mg/kg in male rats; type: functional; how it was run: as §7
[20] = species on record: Rattus norvegicus; test: Compound was tested for inhibition of microsomal lipid peroxidation and the potency relative to terbufucine was determined; type: functional; how it was run: as §1
[21] = system: Rattus norvegicus; test: Compound was tested for effect on liver weight after oral administration of 100 mg/kg in male rats.; type: functional; how it was run: as §7
[22] = species on record: Rattus norvegicus; test: In vitro inhibition of microsomal lipid peroxidation at 10e-5 M concentration; type: functional; how it was run: as §1
[23] = species on record: Rattus norvegicus; test: Potency relative to mevinolin was determined with respect to IC50. […]; type: functional
[24] = system: Rattus norvegicus; test: In vivo inhibition of hepatic cholesterol de novo synthesis in rat after oral administration of 5 mg/kg dose; type: functional
[25] = system: Canis familiaris; test: Tested in vivo for hypocholesterolemic activity by measuring its ability to decrease serum LDL-cholesterol, after oral administration of 30 mg/kg per day for 21 days in male Beagle dogs.; type: functional, Canis lupus familiaris; how it was run: as §2
[26] = target: T3, 3-hydroxy-3-methylglutaryl-coenzyme A reductase; test: In vitro inhibition of solubilized HMG-CoA reductase in rat liver.
[27] = system: Oryctolagus cuniculus; test: Tested in vivo for hypocholesterolemic activity by measuring its ability to decrease serum total cholesterol, after oral administration of 75 mg/kg body wt. per day in normolipidemic NZW rabbits; More potent than compound 73; type: functional, organism-based; parameters: dose 75 mg/kg, route oral
[28] = system: Canis familiaris; test: Tested in vivo for hypocholesterolemic activity by measuring its ability to decrease serum LDL-cholesterol, after oral administration of 10 mg/kg per day for 19 days in male Beagle dogs.
[29] = system: Oryctolagus cuniculus; test: Tested in vivo for hypocholesterolemic activity by measuring its ability to decrease serum total cholesterol, after oral administration of 75 mg/kg body wt. per day in normolipidemic NZW rabbits; type: functional; how it was run: as §6

IC50 [1]: > 10000 nM
Compound: CC(C)c1cc(Sc2ccc(F)cc2)cc(-c2ccc(F)cc2)c1OCC1C[C@@H](O)CC(=O)O1 (stereo partly drawn)
Change [2]: -9%
Relative potency [3]: <0.1
Change [4]: -21%
inhibition at 10 µM [5]: 23%

Compound: CC(C)c1cc(-c2ccc(F)cc2)c(OCC(O)C[C@@H](O)CC(=O)[O-])c(C(C)C)c1.[Na+] (stereo partly drawn)
Change [6]: -10%
Relative potency [7]: 300
IC50 [8]: 30 nM
Change [9]: -21%
Change [10]: -32%
IC50 [11]: 2.7 nM
IC50 [12]: Very potent
Relative potency [13]: 150
Change [14]: -37%

Relative potency [7]: 2
IC50 [8]: > 500 nM
IC50 [11]: 400 nM
Relative potency [13]: < 10
IC50 [15]: Not Active
Compound: CC(C)c1cc(C(C)(C)C)cc(-c2ccc(F)cc2)c1OCC(O)C[C@@H](O)CC(=O)[O-].[Na+] (stereo partly drawn)

Relative potency [7]: 37
IC50 [8]: > 1000 nM
IC50 [11]: 10 nM
Relative potency [13]: < 5
Compound: CC(C)c1cc(SC(C)(C)Sc2cc(-c3ccc(F)cc3)c(OC[C@H](O)C[C@@H](O)CC(=O)[O-])c(C(C)C)c2)cc(-c2ccc(F)cc2)c1OC[C@H](O)C[C@@H](O)CC(=O)[O-].[Na+].[Na+]
Change [16]: -23%
Change [17]: 5%
Change [18]: 9%
Change [19]: -52%
Relative potency [20]: < 0.1
Change [21]: -1%
inhibition [22]: < 10%

Compound: CC(C)c1cc(-c2ccc(F)cc2)cc(-c2ccc(F)cc2)c1OCC1C[C@@H](O)CC(=O)O1 (stereo partly drawn)
Relative potency [23]: 18
Change [10]: -28%
Cholesterol [24]: 84.5%
Change [25]: 3%
Change [14]: -34%

IC50 [26]: 1 nM
IC50 [27]: More potent than compound 73
Compound: CC(C)c1nc(C(C)(C)C)cc(-c2ccc(F)cc2)c1/C=C/[C@@H](O)C[C@@H](O)CC(=O)[O-].[Na+]

Compound: CC[C@H](C)C(=O)O[C@H]1C[C@@H](C)C=C2C=C[C@H](C)[C@H](CC[C@@H]3C[C@@H](O)CC(=O)O3)[C@H]21 [LOVASTATIN]
Change [10]: -25%
Cholesterol [24]: 14%
Change [28]: -20%
Change [14]: -27%

IC50 [11]: 50 nM
Compound: O=C([O-])C[C@H](O)CC(O)COc1c(Cl)cc(Cl)cc1C(c1ccc(F)cc1)c1ccc(F)cc1.[Na+] (stereo in doubt; 11b)
Change [29]: -25%
